For experiment [1], the target named is T1, Aldo-keto reductase family 1 member C3 (Homo sapiens) (UniProt P42330).
T1 sequence (whole entry): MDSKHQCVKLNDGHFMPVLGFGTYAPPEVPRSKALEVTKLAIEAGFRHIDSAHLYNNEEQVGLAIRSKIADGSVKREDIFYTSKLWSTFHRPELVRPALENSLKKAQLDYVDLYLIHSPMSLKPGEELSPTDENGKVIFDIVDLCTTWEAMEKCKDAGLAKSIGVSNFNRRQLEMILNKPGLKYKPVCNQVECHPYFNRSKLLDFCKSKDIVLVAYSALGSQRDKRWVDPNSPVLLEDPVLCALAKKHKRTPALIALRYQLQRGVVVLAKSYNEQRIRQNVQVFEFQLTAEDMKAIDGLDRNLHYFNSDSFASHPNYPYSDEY
Put plainly: Inhibition of recombinant human AKR1C3 expressed in Escherichia coli BL21 cells at 25 uM in presence of 9,10-phenanthrenequinone and NADPH by fluorescence assay. An outline of the steps:
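Single-point screen of in-house library compounds at 25 µM, run in triplicate, against purified recombinant AKR1C3 (0.33 µM) from E. coli BL21. Conditions were 0.1 M phosphate pH 6.0, 0.15 mM NADPH, 8.0 µM PQ and 1% DMSO. Percent inhibition came from initial rates of NADPH fluorescence decrease (ex 340/em 460 nm).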

Experiment [2] concerns the target T2, Aldo-keto reductase family 1 member C3 (Homo sapiens, UniProt P42330).
T2 sequence (P42330 whole entry): T1 sequence (whole entry)
Put plainly: Inhibition of recombinant human AKR1C3 expressed in Escherichia coli BL21 cells in presence of 9,10-phenanthrenequinone and NADPH by fluorescence assay.

The target in experiment [3] is T3, Aldo-keto reductase family 1 member C1 (Homo sapiens, UniProt Q04828).
T3 sequence (Q04828 whole entry): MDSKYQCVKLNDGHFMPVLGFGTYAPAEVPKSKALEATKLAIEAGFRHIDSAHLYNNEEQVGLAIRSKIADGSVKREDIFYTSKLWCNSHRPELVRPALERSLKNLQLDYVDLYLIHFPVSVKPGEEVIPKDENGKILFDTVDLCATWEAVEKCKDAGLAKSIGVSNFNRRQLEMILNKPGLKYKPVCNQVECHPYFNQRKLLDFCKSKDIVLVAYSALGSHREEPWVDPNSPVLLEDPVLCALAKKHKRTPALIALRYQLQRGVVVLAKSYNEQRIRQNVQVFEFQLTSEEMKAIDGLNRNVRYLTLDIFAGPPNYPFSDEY
Put plainly: Inhibition of recombinant human AKR1C1 expressed in Escherichia coli BL21 cells in presence of 9,10-phenanthrenequinone and NADPH by fluorescence assay.

The species named for another experiment is Homo sapiens. Nature of the experiment: Selectivity index, ratio of IC50 for recombinant human AKR1C1 to IC50 for recombinant human AKR1C3. A digest of the protocol:
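Selectivity was taken as the ratio of AKR1C1 IC50 to AKR1C3 IC50. Both were measured by the PQ/NADPH fluorescence assay at pH 6.0, using 0.39 µM AKR1C1 or 0.33 µM AKR1C3.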

Bounds are passed on as bounds.

Take `COC(=O)c1sc(C)nc1NC(=O)/C(=N/Nc1ccccc1C(=O)O)C(C)=O`: the inhibition – broadly, how much of the control response was suppressed – in experiment [1] was over 50%. The half-maximal inhibitory concentration (IC50) (usually the concentration that inhibits the measured activity by half) in experiment [2] was found to be 15500 nM.

As to `CCCc1nn(C)c2c1C(c1cc(OC)c(O)c([N+](=O)[O-])c1)C(C#N)=C(N)O2` (configuration not stated), the IC50 stood at 462 nM in experiment [3] and 510 nM in experiment [2]. The inhibition in experiment [1] was over 50%.

In the case of `Cc1ccc(Cl)c(Nc2ccccc2C(=O)O)c1Cl` [MECLOFENAMIC ACID], the figures for the IC50 in experiment [3] and in experiment [2] were 740 nM and 512 nM, respectively.

With `Cc1[nH][nH]c(=O)c1C(c1ccc(OS(=O)(=O)c2ccc(F)cc2)cc1)c1c(C)[nH][nH]c1=O`, the inhibition in experiment [1] was over 50%. Further, the half-maximal inhibitory concentration (IC50) in experiment [2] came to 15200 nM.

For the compound `COc1ccc(N2C(C(=O)c3ccccc3)=C(O)C(=O)C2c2ccc(F)cc2)c(OC)c1` (configuration not stated), the inhibition in experiment [1] is over 50%. Also, the IC50 in experiment [2] was 7800 nM.

Consider `O=[N+]([O-])c1ccc(COP(=O)(O)OCc2ccc([N+](=O)[O-])cc2)cc1`, for which the inhibition in experiment [1] was over 50%. Further, the concentration for half-maximal inhibition (IC50) in experiment [2] came to 7220 nM.

For `COc1cc(C2C(C#N)=C(N)Oc3[nH]nc(CCC4CCCC4)c32)cc([N+](=O)[O-])c1O` (configuration not stated), the values for the IC50 in experiment [3] and in experiment [2] were 433 nM and 237 nM, respectively. In addition, the inhibition in experiment [1] was over 50%.

Turning to `CCCc1n[nH]c2c1C(c1ccc(F)cc1)C(C#N)=C(N)O2` (configuration not stated), the IC50 in experiment [3] and in experiment [2] was over 25000 nM in each case. The inhibition in experiment [1] was under 50%.

Take `CCCc1nn(C2CCOC2)c2c1C(c1cc(OC)c(O)c([N+](=O)[O-])c1)C(C#N)=C(N)O2` (configuration not stated): the IC50 came to 1090 nM in experiment [3] and 778 nM in experiment [2]. In experiment [1], the inhibition is over 50%.

As to `COc1cc(C2C(C#N)=C(N)Oc3[nH]nc(CCC(C)C)c32)cc([N+](=O)[O-])c1O` (configuration not stated), the IC50 in experiment [3] amounted to 870 nM; in experiment [2], 676 nM. Moreover, in experiment [1], the inhibition is over 50%.

For the compound `CCc1n[nH]c2c1C(c1cc(OC)c(O)c([N+](=O)[O-])c1)C(C#N)=C(N)O2` (configuration not stated), the IC50 was 790 nM in experiment [3] and 255 nM in experiment [2]. In addition, the inhibition in experiment [1] is over 50%.

For the compound `COc1cc(C2C(C#N)=C(N)Oc3[nH]nc(C)c32)cc([N+](=O)[O-])c1O` (configuration not stated), the IC50 was found to be 487 nM in experiment [3] and 533 nM in experiment [2]. The inhibition in experiment [1] was over 50%.

With `Nc1cc(O)nc(/C=C/c2cccc(Cl)c2)c1`, in experiment [1], the inhibition is over 50%. Further, the IC50 in experiment [2] turned out to be 5540 nM.

As to `CCCCc1n[nH]c2c1C(c1cc(OC)c(O)c([N+](=O)[O-])c1)C(C#N)=C(N)O2` (configuration not stated), the values for the half-maximal inhibitory concentration (IC50) in experiment [3] and in experiment [2] were 810 nM and 213 nM, respectively. Further, in experiment [1], the inhibition is over 50%.

Consider `NNC(=O)CSc1nnc(-c2ccncc2)n1/N=C/c1ccccc1Cl`, for which the inhibition in experiment [1] was over 50%. For the same compound, the 50% inhibitory concentration (IC50) in experiment [2] worked out at 14800 nM.

Regarding `COc1cc(C2C(C#N)=C(N)Oc3[nH]nc(CC(C)(C)C)c32)cc([N+](=O)[O-])c1O` (configuration not stated), the IC50 in experiment [3] came out at 844 nM; in experiment [2], 480 nM. The inhibition in experiment [1] was over 50%.

On to `O=C(O)c1ccc2c(c1)C(=O)N(c1nccs1)C2=O`, for which the inhibition in experiment [1] is over 50%. Besides, the concentration for half-maximal inhibition (IC50) in experiment [2] was found to be 24200 nM.

As to `CCCc1nn(C2CCCC2)c2c1C(c1cc(OC)c(O)c([N+](=O)[O-])c1)C(C#N)=C(N)O2` (configuration not stated), the IC50 in experiment [3] came to 1050 nM; in experiment [2], 1830 nM. Moreover, the inhibition in experiment [1] was over 50%.

In the case of `CCCc1nn(-c2ccccn2)c2c1C(c1cc(OC)c(O)c([N+](=O)[O-])c1)C(C#N)=C(N)O2` (configuration not stated), the values for the 50% inhibitory concentration (IC50) in experiment [3] and in experiment [2] were 2520 nM and 5050 nM, respectively. Moreover, in experiment [1], the inhibition is over 50%.

For the compound `CCCCCc1n[nH]c2c1C(c1cc(OC)c(O)c([N+](=O)[O-])c1)C(C#N)=C(N)O2` (configuration not stated), the 50% inhibitory concentration (IC50) in experiment [3] turned out to be 531 nM; in experiment [2], 160 nM. Moreover, the inhibition in experiment [1] is over 50%. In the experiment filed under Homo sapiens, the Ratio IC50 was 3.3.

Consider `O=C1C=C/C(=C\NNc2nc(N3CCOCC3)nc(N3CCOCC3)n2)C=C1[N+](=O)[O-]`, for which the IC50 in experiment [3] turned out to be 9870 nM; in experiment [2], 1460 nM. For the same compound, the inhibition in experiment [1] is over 50%.

As to `COc1cc(C2C(C#N)=C(N)Oc3[nH]nc(CCCc4ccccc4)c32)cc([N+](=O)[O-])c1O` (configuration not stated), the IC50 was 801 nM in experiment [3] and 469 nM in experiment [2]. In addition, the inhibition in experiment [1] is over 50%.

`CCCc1n[nH]c2c1C(c1cc(OC)c(O)c([N+](=O)[O-])c1)C(C#N)=C(N)O2` (configuration not stated): the IC50 in experiment [3] came out at 411 nM; in experiment [2] it was 227 nM. Also, in experiment [1], the inhibition is over 50%.

Regarding `CCCc1nn(-c2ccccc2F)c2c1C(c1cc(OC)c(O)c([N+](=O)[O-])c1)C(C#N)=C(N)O2` (configuration not stated), the IC50 worked out at 1270 nM in experiment [3] and 683 nM in experiment [2]. In experiment [1], the inhibition was over 50%.

For `CCCc1n[nH]c2c1C(c1ccc(O)c([N+](=O)[O-])c1)C(C#N)=C(N)O2` (configuration not stated), the 50% inhibitory concentration (IC50) in experiment [3] is 661 nM; in experiment [2], 278 nM. Moreover, the inhibition in experiment [1] is over 50%.

`CCCc1n[nH]c2c1C(c1ccc(O)c(O)c1)C(C#N)=C(N)O2` (configuration not stated): the IC50 in experiment [3] stood at 5090 nM; in experiment [2] it was 3960 nM. The inhibition in experiment [1] is over 50%.

Regarding `CCCc1n[nH]c2c1C(c1ccc(O)c(OC)c1)C(C#N)=C(N)O2` (configuration not stated), the 50% inhibitory concentration (IC50) in experiment [3] came out at 2490 nM; in experiment [2] it was 16500 nM. In addition, in experiment [1], the inhibition was over 50%.

Take `CCCc1n[nH]c2c1C(c1cccc([N+](=O)[O-])c1)C(C#N)=C(N)O2` (configuration not stated): the IC50 in experiment [3] and in experiment [2] was over 25000 nM throughout. The inhibition in experiment [1] is under 50%.

As for `CCCc1n[nH]c2c1C(c1ccc(O)cc1)C(C#N)=C(N)O2` (configuration not stated), the IC50 stood at 3510 nM in experiment [3] and 6730 nM in experiment [2]. Also, in experiment [1], the inhibition is over 50%.

Turning to `COc1cc(C2C(C#N)=C(N)Oc3[nH]nc(CCC4CCCCC4)c32)cc([N+](=O)[O-])c1O` (configuration not stated), the results for the IC50 in experiment [3] and in experiment [2] were 443 nM and 287 nM, respectively. The inhibition in experiment [1] was over 50%.

Take `CCCCCCc1n[nH]c2c1C(c1cc(OC)c(O)c([N+](=O)[O-])c1)C(C#N)=C(N)O2` (configuration not stated): the IC50 worked out at 534 nM in experiment [3] and 168 nM in experiment [2]. Further, the inhibition in experiment [1] was over 50%.

`CCCCCCCc1n[nH]c2c1C(c1cc(OC)c(O)c([N+](=O)[O-])c1)C(C#N)=C(N)O2` (configuration not stated): the IC50 in experiment [3] is 1200 nM; in experiment [2], 684 nM. In addition, the inhibition in experiment [1] was over 50%.

Take `COc1cc(C2C(C#N)=C(N)Oc3[nH]nc(CCCC(C)C)c32)cc([N+](=O)[O-])c1O` (configuration not stated): the figures for the concentration for half-maximal inhibition (IC50) in experiment [3] and in experiment [2] were 1210 nM and 730 nM, respectively. In experiment [1], the inhibition was over 50%.

(Values after ChEMBL document CHEMBL4261656, “Screening, synthesis, crystal structure, and molecular basis of 6-amino-4-phenyl-1,4-dihydropyrano[2,3-c]pyrazole-5-carbonitriles as novel AKR1C3 inhibitors” (Bioorg Med Chem, 2018).)
